{
  "source": "ChEMBL document CHEMBL3232894",
  "about": "“Discovery of AMG 925, a FLT3 and CDK4 dual kinase inhibitor with preferential affinity for the activated state of FLT3” (J Med Chem, 2014)",
  "key": {"[1]": {"target": "Cyclin-dependent kinase 4/cyclin D1 (Homo sapiens, UniProt P11802)", "sequence (P11802 whole entry)": "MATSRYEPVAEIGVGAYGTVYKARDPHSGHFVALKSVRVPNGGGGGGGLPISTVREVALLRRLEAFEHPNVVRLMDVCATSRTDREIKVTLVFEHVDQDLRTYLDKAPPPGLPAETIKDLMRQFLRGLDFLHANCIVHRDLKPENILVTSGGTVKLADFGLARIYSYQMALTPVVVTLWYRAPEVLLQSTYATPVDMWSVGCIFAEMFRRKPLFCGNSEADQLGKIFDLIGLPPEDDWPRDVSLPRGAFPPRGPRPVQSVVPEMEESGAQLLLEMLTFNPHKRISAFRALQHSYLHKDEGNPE", "sequence (P24385 whole entry, further chain)": "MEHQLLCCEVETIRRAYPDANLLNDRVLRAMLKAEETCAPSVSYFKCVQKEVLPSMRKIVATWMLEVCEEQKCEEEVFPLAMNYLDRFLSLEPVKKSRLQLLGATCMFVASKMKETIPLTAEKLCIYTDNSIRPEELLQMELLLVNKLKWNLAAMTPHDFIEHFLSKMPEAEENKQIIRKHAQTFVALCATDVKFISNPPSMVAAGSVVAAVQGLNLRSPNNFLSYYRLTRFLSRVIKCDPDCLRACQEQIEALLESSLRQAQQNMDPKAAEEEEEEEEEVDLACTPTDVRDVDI", "experiment": "Inhibition of CDK4/cyclin D1 (unknown origin) using Rb as substrate after 60 mins by scintillation counting analysis in presence of [r-33P]ATP", "format": "protein-complex assay"}, "[2]": {"experiment": "Antiproliferative activity against Rb-negative human MDA-MB-436 cells assessed as incorporation of [3H]thymidine into DNA after 72 hrs by beta-plate counting analysis", "format": "functional"}, "[3]": {"experiment": "Oral bioavailability in rat", "format": "ADME, organism-based", "conditions": "in vivo", "how_it_was_run": "(§1)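 Intravenous and oral (gavage, solution) PK in rat, dog and cynomolgus monkey. The rat vehicle for both routes was water/acetate/tween at pH 4, 96/3/1 (v/v/v). Dog and monkey iv doses used 40% PG aqueous solution at pH 2, and their oral doses used 20% captisol aqueous solution.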"}, "[4]": {"target": "T1, Receptor-type tyrosine-protein kinase FLT3 (Homo sapiens, UniProt P36888, ITD)", "experiment": "Inhibition of FLT3 ITD mutant in human MOLM13 cells assessed as inhibition of STAT5 phosphorylation at Tyr694 after 24 hrs", "format": "cell-based, MOLM-13"}, "[5]": {"target": "T2, Receptor-type tyrosine-protein kinase FLT3 (Homo sapiens, UniProt P36888)", "T2 sequence (P36888 whole entry)": "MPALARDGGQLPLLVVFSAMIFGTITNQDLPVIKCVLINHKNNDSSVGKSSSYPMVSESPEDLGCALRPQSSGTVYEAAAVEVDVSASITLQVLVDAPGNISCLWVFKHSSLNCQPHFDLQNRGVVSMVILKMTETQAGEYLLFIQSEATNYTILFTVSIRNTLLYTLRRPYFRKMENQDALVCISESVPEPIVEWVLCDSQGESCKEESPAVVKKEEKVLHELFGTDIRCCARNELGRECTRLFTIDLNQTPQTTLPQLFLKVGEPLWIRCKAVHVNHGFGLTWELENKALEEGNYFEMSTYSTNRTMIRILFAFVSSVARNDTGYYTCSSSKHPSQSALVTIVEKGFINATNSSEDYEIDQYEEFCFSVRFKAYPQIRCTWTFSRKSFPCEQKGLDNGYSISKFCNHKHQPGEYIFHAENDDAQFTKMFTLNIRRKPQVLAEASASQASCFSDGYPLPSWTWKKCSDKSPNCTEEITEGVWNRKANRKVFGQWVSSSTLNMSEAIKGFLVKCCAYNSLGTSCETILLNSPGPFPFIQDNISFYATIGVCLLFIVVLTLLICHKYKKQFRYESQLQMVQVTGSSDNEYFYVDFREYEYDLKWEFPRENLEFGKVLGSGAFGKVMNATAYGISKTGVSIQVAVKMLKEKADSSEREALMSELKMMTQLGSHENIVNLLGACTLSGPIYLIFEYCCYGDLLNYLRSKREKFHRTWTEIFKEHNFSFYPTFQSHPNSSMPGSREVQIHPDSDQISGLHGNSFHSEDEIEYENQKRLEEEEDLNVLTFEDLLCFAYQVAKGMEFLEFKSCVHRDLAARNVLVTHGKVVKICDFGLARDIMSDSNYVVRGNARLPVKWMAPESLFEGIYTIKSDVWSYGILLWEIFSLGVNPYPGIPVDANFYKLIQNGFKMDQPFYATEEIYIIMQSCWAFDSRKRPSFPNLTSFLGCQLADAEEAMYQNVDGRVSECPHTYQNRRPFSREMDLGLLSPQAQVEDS", "experiment": "Binding affinity to wild type FLT3 (unknown origin)"}, "[6]": {"target": "T1, Receptor-type tyrosine-protein kinase FLT3", "experiment": "Binding affinity to FLT3 ITD mutant (unknown origin)"}, "[7]": {"target": "Receptor-type tyrosine-protein kinase FLT3 (Homo sapiens, UniProt P36888, D835Y)", "experiment": "Binding affinity to FLT3 D835Y mutant (unknown origin)"}, "[8]": {"target": "Receptor-type tyrosine-protein kinase FLT3 (Homo sapiens, UniProt P36888, D835H)", "experiment": "Binding affinity to FLT3 D835H mutant (unknown origin)"}, "[9]": {"target": "Receptor-type tyrosine-protein kinase FLT3 (Homo sapiens, UniProt P36888, K663Q)", "experiment": "Binding affinity to FLT3 K663Q mutant (unknown origin)"}, "[10]": {"target": "Receptor-type tyrosine-protein kinase FLT3 (Homo sapiens, UniProt P36888, N841I)", "experiment": "Binding affinity to FLT3 N841I mutant (unknown origin)"}, "[11]": {"experiment": "Clearance in iv dosed dog", "format": "ADME, organism-based, Canis lupus familiaris", "conditions": "in vivo", "how_it_was_run": "as §1"}, "[12]": {"experiment": "Volume of distribution at steady state in iv dosed dog", "format": "ADME, organism-based, Canis lupus familiaris", "conditions": "in vivo, read-out: Vdss", "how_it_was_run": "as §1"}, "[13]": {"experiment": "Elimination half-life in iv dosed dog", "format": "ADME, organism-based, Canis lupus familiaris", "conditions": "in vivo, read-out: beta t1/2 (converted)", "how_it_was_run": "as §1"}, "[14]": {"experiment": "Oral bioavailability in dog", "format": "ADME, organism-based, Canis lupus familiaris", "conditions": "in vivo", "how_it_was_run": "as §1"}, "[15]": {"experiment": "Clearance in iv dosed cynomolgus monkey", "format": "ADME, organism-based, Macaca fascicularis", "conditions": "in vivo", "how_it_was_run": "as §1"}, "[16]": {"experiment": "Volume of distribution at steady state in iv dosed cynomolgus monkey", "format": "ADME, organism-based, Macaca fascicularis", "conditions": "in vivo, read-out: Vdss", "how_it_was_run": "as §1"}, "[17]": {"experiment": "Elimination half-life in iv dosed cynomolgus monkey", "format": "ADME, organism-based, Macaca fascicularis", "conditions": "in vivo, read-out: beta t1/2 (converted)", "how_it_was_run": "as §1"}, "[18]": {"experiment": "Oral bioavailability in cynomolgus monkey", "format": "ADME, organism-based, Macaca fascicularis", "conditions": "in vivo", "how_it_was_run": "as §1"}, "MOLM-13 [19]": {"system": "MOLM-13", "experiment": "Antitumor activity against human MOLM13 cells xenografted in po dosed CrTac:NCR-Foxn1nu (NCR) nude mouse assessed as tumor growth inhibition administered qd for 8 days", "format": "functional", "how_it_was_run": "(§2)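 Oral dosing once daily, day 5 to day 13, in NCR nude mice bearing established subcutaneous human MOLM13 AML xenografts, at 25, 50, 75 and 150 mg/kg against a vehicle group. Tumor growth inhibition read on day 14. AUC comes from terminal PK on plasma collected after the final dose.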"}, "MOLM-13 [20]": {"system": "MOLM-13", "experiment": "Antitumor activity against human MOLM13 cells xenografted in CrTac:NCR-Foxn1nu (NCR) nude mouse assessed as tumor growth inhibition at 150 mg/kg, po administered qd for 8 days", "format": "functional", "conditions": "MOLM-13, 192 h, read-out: TGI", "how_it_was_run": "as §2"}, "[21]": {"experiment": "AUC in po dosed CrTac:NCR-Foxn1nu (NCR) nude mouse xenografted with human MOLM13 cells administered qd for 8 days", "format": "ADME, organism-based, MOLM-13", "conditions": "in vivo", "how_it_was_run": "as §2"}, "Mus musculus": {"system": "Mus musculus", "experiment": "Toxicity in CrTac:NCR-Foxn1nu (NCR) nude mouse xenografted with human MOLM13 cells assessed as body weight loss at 25 to 150 mg/kg, po administered qd for 8 days", "format": "organism-based, MOLM-13", "design": "dose 25-150 mg/kg, route oral", "conditions": "in vivo, 192 h", "how_it_was_run": "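Body weight tracked throughout the 8-day once-daily oral study in NCR nude mice carrying MOLM13 xenografts. Doses were 25, 50, 75 and 150 mg/kg, with a vehicle control.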"}, "Tumour": {"system": "Tumour", "experiment": "Decrease in Rb phosphorylation at Ser780 in tumor of CrTac:NCR-Foxn1nu (NCR) nude mouse xenografted with human MOLM13 cells at 50 to 150 mg/kg, po after 3 to 24 hrs", "format": "functional, organism-based", "conditions": "Neoplasm, MOLM-13", "how_it_was_run": "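MOLM13 tumor-bearing mice received a single oral dose of 50, 75 or 150 mg/kg. Tumors were harvested at 3, 6 and 24 h, and lysates were assayed for pSTAT5 and pRb. Unbound plasma levels were measured at the same time points. Results are mean ± SEM, n = 3 per group and n = 6 for vehicle.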"}, "MOLM-13 [22]": {"system": "MOLM-13", "experiment": "cells", "conditions": "Homo sapiens"}, "[23]": {"target": "Cyclin-dependent kinase 4 (Homo sapiens, UniProt P11802)", "sequence (P11802 whole entry)": "as the sequence (P11802 whole entry) above", "experiment": "Inhibition of CDK4 in human COLO205 cells assessed as inhibition of Rb phosphorylation at Ser780 after 24 hrs"}},
  "note": "Active and inactive are the calls of the source. No cut-off for these calls is given here.",
  "data": [
    {"smiles": "C[C@H]1CC[C@H](n2c3cnccc3c3cnc(Nc4ccc5c(n4)CCN(C(=O)CO)C5)nc32)CC1", "values": [
      {"measurement": "IC50", "setting": "[1]", "value": 3, "unit": "nM"},
      {"measurement": "IC50", "setting": "[2]", "value": 3830, "unit": "nM"},
      {"measurement": "bioavailability", "setting": "[3]", "value": 75, "unit": "%"},
      {"measurement": "IC50", "setting": "[4]", "value": 5, "unit": "nM"},
      {"measurement": "Kd", "setting": "[5]", "value": 4, "unit": "nM"},
      {"measurement": "Kd", "setting": "[6]", "value": 4, "unit": "nM"},
      {"measurement": "Kd", "setting": "[7]", "value": 1, "unit": "nM"},
      {"measurement": "Kd", "setting": "[8]", "value": 1, "unit": "nM"},
      {"measurement": "Kd", "setting": "[9]", "value": 4, "unit": "nM"},
      {"measurement": "Kd", "setting": "[10]", "value": 4, "unit": "nM"},
      {"measurement": "clearance", "setting": "[11]", "value": 23.5, "unit": "mL/min/kg"},
      {"measurement": "Vd", "setting": "[12]", "value": 2.6, "unit": "L/kg"},
      {"measurement": "half-life", "setting": "[13]", "value": 4.1, "unit": "h"},
      {"measurement": "bioavailability", "setting": "[14]", "value": 100, "unit": "%"},
      {"measurement": "clearance", "setting": "[15]", "value": 23.7, "unit": "mL/min/kg"},
      {"measurement": "Vd", "setting": "[16]", "value": 3.2, "unit": "L/kg"},
      {"measurement": "half-life", "setting": "[17]", "value": 6.6, "unit": "h"},
      {"measurement": "bioavailability", "setting": "[18]", "value": 44, "unit": "%"},
      {"measurement": "TGI", "setting": "MOLM-13 [19]", "value": "Dose-dependent effect"},
      {"measurement": "ED50", "setting": "MOLM-13 [19]; MOLM-13, po, 192 h", "value": 22, "unit": "mg/kg"},
      {"measurement": "inhibition in vivo at 150 mg/kg", "setting": "MOLM-13 [20]", "value": 100, "unit": "%"},
      {"measurement": "AUC at 192 h", "setting": "[21]", "value": 28, "unit": "µM·h"},
      {"measurement": "Activity", "setting": "Mus musculus", "value": 10, "unit": "%"},
      {"measurement": "inhibition", "setting": "Tumour", "value": "Active"},
      {"measurement": "IC50", "setting": "MOLM-13 [22]", "value": 23, "unit": "nM"},
      {"measurement": "IC50", "setting": "[23]", "value": 23, "unit": "nM"}
    ]}
  ]
}
